Converted amounts (≈) assume the structure as drawn.
Columns and labels:
[1] = Solubility of the compound at pH 4; format: physicochemical; conditions: buffer
[2] = Volume of distribution at steady state in Sprague-Dawley rat at 2 mg/kg, iv; format: ADME, organism-based; conditions: in vivo, read-out: Vdss
[3] = Volume of distribution at steady state in Beagle dog at 1 mg/kg, iv; format: ADME, organism-based, Canis lupus familiaris; conditions: in vivo, read-out: Vdss
[4] = Oral bioavailability in C57BL/6 mouse at 3 mg/kg; format: ADME, organism-based; conditions: in vivo
[5] = Dissociation constant, pKa of the compound; format: physicochemical
[6] = Solubility of the compound in FaSSIF at pH 6.5 administered as crystalline measured after 15 mins; format: physicochemical
[7] = Drug level in tumor of nude mouse xenografted with human KCL22 cells at 3 mg/kg, po bid measured after 7 hrs post dose; format: ADME, organism-based, Neoplasm; conditions: read-out: Drug uptake
In short: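 KCL-22 human CML cells were implanted subcutaneously in mice. Compound was given by oral gavage at 3 mg/kg BID for 1 week and tumor growth was compared with vehicle control. Tumor drug concentrations were measured at 1 h and 7 h.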

Mus musculus [8] = assay: Tlast in C57BL/6 mouse at 1 mg/kg, iv; format: ADME, organism-based; conditions: in vivo
[9] = Solubility of the compound at pH 1; format: physicochemical; conditions: buffer
[10] = Half life in mouse at 1 mg/kg, iv; format: ADME, organism-based; conditions: in vivo
[11] = Oral bioavailability in mouse at 30 mg/kg; format: ADME, organism-based; conditions: in vivo
Mus musculus [12] = assay: Dose normalized AUClast in C57BL/6 mouse at 1 mg/kg, iv; format: ADME, organism-based; conditions: in vivo
In short: (§1)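 Compound dosed to male C57BL/6 mice (1 mg/kg i.v., 3 mg/kg p.o.) and Sprague-Dawley rats (2 mg/kg i.v., 3 mg/kg p.o.), non-fasted, in formulation A (HCl, PEG, solutol, PBS). Beagle dogs were fasted and given 1 mg/kg i.v. in formulation B (HCl, PEG300, solutol HS 15, citrate buffer) or 3 mg/kg p.o. as solid dispersion in 100% PBS (formulation C). Plasma PK parameters were derived.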

[13] = Clearance in C57BL/6 mouse at 1 mg/kg, iv; format: ADME, organism-based; conditions: in vivo; in short: as §1
[14] = Plasma concentration in nude mouse xenografted with human KCL22 cells at 7.5 mg/kg, po administered as solid dispersion measured after 2 hrs post first dose; format: ADME, organism-based
[15] = Protein binding in mouse plasma; format: ADME, cell-free; conditions: read-out: PPB
Rattus norvegicus [16] = assay: Dose normalized AUClast in Sprague-Dawley rat at 2 mg/kg, iv; format: ADME, organism-based; conditions: in vivo; in short: as §1
Canis familiaris [17] = assay: Tlast in Beagle dog at 3 mg/kg, po; format: ADME, organism-based, Canis lupus familiaris; conditions: in vivo
[18] = Solubility of the compound at pH 2; format: physicochemical; conditions: buffer
[19] = Volume of distribution at steady state in C57BL/6 mouse at 1 mg/kg, iv; format: ADME, organism-based; conditions: in vivo, read-out: Vdss
Mus musculus [20] = assay: Dose normalized Cmax in mouse at 30 mg/kg, po; format: ADME, organism-based; design: dose 30 mg/kg, route oral; conditions: in vivo
[21] = AUClast in Beagle dog at 3 mg/kg, po; format: ADME, organism-based, Canis lupus familiaris; design: dose 3 mg/kg, time 0 - last, route oral; conditions: in vivo; in short: as §1
[22] = Solubility of the compound in FeSSIF at pH 5.8 administered as crystalline; format: physicochemical
Mus musculus [23] = assay: Tlast in C57BL/6 mouse at 3 mg/kg, po; format: ADME, organism-based; conditions: in vivo
[24] = Apparent terminal half life in Beagle dog at 1 mg/kg, iv; format: ADME, organism-based, Canis lupus familiaris; conditions: in vivo, read-out: betat1/2(app) (converted); in short: as §1
[25] = Clearance in Beagle dog at 1 mg/kg, iv; format: ADME, organism-based, Canis lupus familiaris; conditions: in vivo; in short: as §1
Mus musculus [26] = assay: Dose normalized Cmax in C57BL/6 mouse at 3 mg/kg, po; format: ADME, organism-based; conditions: in vivo; in short: as §1
[27] = Tmax in Beagle dog at 3 mg/kg, po; format: ADME, organism-based, Canis lupus familiaris; conditions: in vivo
[28] = Apparent terminal half life in C57BL/6 mouse at 1 mg/kg, iv; format: ADME, organism-based; conditions: in vivo, read-out: betat1/2(app) (converted); in short: as §1
[29] = AUClast in Beagle dog at 1 mg/kg, iv; format: ADME, organism-based, Canis lupus familiaris; design: dose 1 mg/kg, route intravenous, time 0 - last; conditions: in vivo; in short: as §1
[30] = Oral bioavailability in Sprague-Dawley rat at 3 mg/kg; format: ADME, organism-based; conditions: in vivo
Canis familiaris [31] = assay: Dose normalized AUClast in Beagle dog at 1 mg/kg, iv; format: ADME, organism-based, Canis lupus familiaris; conditions: in vivo; in short: as §1
[32] = Solubility of the compound at pH 6.8; format: physicochemical; conditions: buffer
Rattus norvegicus [33] = assay: Dose normalized AUClast in Sprague-Dawley rat at 3 mg/kg, po; format: ADME, organism-based; conditions: in vivo; in short: as §1
[34] = Solubility of the compound in SGF at pH 2 compound administered as solid dispersion measured after 120 mins; format: physicochemical
[35] = Cmax in Beagle dog at 3 mg/kg, po; format: ADME, organism-based, Canis lupus familiaris; design: dose 3 mg/kg, route oral; conditions: in vivo; in short: as §1

## O=C(Nc1ccc(OC(F)(F)Cl)cc1)c1cnc(N2CC[C@@H](O)C2)c(-c2ccn[nH]2)c1 [ASCIMINIB]
[1]
  solubility: 2 µg/mL (≈ 4.45 µM)
[2]
  Vd: 2.2 L/kg
[3]
  Vd: 1 L/kg
[4]
  bioavailability: 21%
[5]
  pKa: 4
[6]
  solubility at […]: 9 µg/mL (≈ 20 µM)
[7]
  concentration at 7 h: 160 nM
Mus musculus [8]
  Tlast: 7 h
[9]
  solubility: 2700 µg/mL (≈ 6000 µM)
[10]
  half-life: 1.1 h
[11]
  bioavailability: 53%
Mus musculus [12]
  AUClast/dose: 1404 ng·h/mL/mg/kg
[13]
  clearance: 11.7 mL/min/kg
[14]
  concentration at 2 h: 1170 nM
[15]
  fraction unbound: 0.01
Rattus norvegicus [16]
  AUClast/dose: 944 ng·h/mL/mg/kg
Canis familiaris [17]
  Tlast: 24 h
[18]
  solubility: 450 µg/mL (≈ 1000 µM)
[19]
  Vd: 0.5 L/kg
Mus musculus [20]
  Cmax: 400 nM
[21]
  AUC(0-t): 5550 ng·h/mL
[22]
  solubility: 257 µg/mL (≈ 571 µM)
Mus musculus [23]
  Tlast: 7 h
[24]
  half-life: 3.7 h
[25]
  clearance: 6 mL/min/kg
Mus musculus [26]
  Cmax/dose: 98 ng/mL/(mg/kg)
[27]
  Tmax: 0.5 to 1 h
[28]
  half-life: 1.1 h
[29]
  AUC(0-t): 2810 ng·h/mL
[30]
  bioavailability: 9%
Canis familiaris [31]
  AUClast/dose: 2812 ng·h/mL/mg/kg
[32]
  solubility: 1 µg/mL (≈ 2.22 µM)
Rattus norvegicus [33]
  AUClast/dose: 89 ng·h/mL/mg/kg
[34]
  solubility at 2 h: 3000 µg/mL (≈ 6670 µM)
[35]
  Cmax: 1260 ng/mL

From ChEMBL document CHEMBL4196169 (J Med Chem, 2018)
